eIF2B yeast act – modulators of yeast eIF2B activity. S. cerevisiae eIF2B-epsilon R284H, GCN4-lacZ luminescence. inhibition, % at 25 µM (by protocol). hit rate 0.91% among 27,000;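 active = mutant luminescence inhibited past about 50% while wild type luminescence and mutant growth stay under set limits, limit read from the data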
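material = yeast eIF2B-epsilon R284H mutant carrying GCN4–beta-galactosidase fusion | schedule = 16 h growth with compound at 30 °C, 90 min Beta-Glo step | measured by = luminescence and A595 | compound dosing = one concentration, 25 µM, 0.25% DMSO | read-out basis = % inhibition of reporter signal and growth versus controls | buffer or medium = YPD medium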
Yeast growth tox – Inhibits yeast growth, turbidity readout; S. cerevisiae wild-type growth, A595 turbidity, 16 h; growth inhibition, % at 25 µM (by protocol); hit rate 0.3% among 30,000; AID 685;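 active = mutant and wild-type yeast strains alike exhibit over 30% growth inhibition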;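 also: 0% = untreated cell controls and 100% = YPD media blanks without cells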
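Incubation: 16 h growth with compound, 30 °C; Material: S. cerevisiae wild-type or eIF2Bepsilon-R284H mutant strain; Signal: turbidity measured as absorbance at 595 nm; Medium: YPD yeast growth medium; Measure: growth inhibition (%) versus cell controls and blanks; Doses: 25 µM single dose.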
Active calls of the source: *; . = no result shown. A selection: hits, their analogues and other compounds. The true share with any hit is near 1%.

SMILES | eIF2B yeast act | Yeast growth tox
O=C(CN1C(=O)C2CC=C(Cl)CC2C1=O)N1CCOCC1 (stereo not drawn) | -11 | .
Cn1c(=O)c2c(nc(Oc3ccc4c(c3)OCO4)n2Cc2ccc(Br)cc2)n(C)c1=O | 57* | -42
CCc1ccccc1Nc1nc(N)nc(CSCC(=O)c2cc(C)n(C)c2C)n1 | 26 | 10
Cc1cc2c(cc1C)CSC(c1ccc3ccccc3c1O)SC2 | . | -36
CCn1c(SCC(=O)Nc2nonc2C)nnc1-c1ccoc1C | -11 | .
COc1ccc2c(c1)CCc1c(C(=O)N3CCCc4ccccc43)noc1-2 | 36 | -10
COc1ccccc1CC(=O)N1CCN(c2cccc(C(F)(F)F)c2)CC1 | 50* | -14
Cc1ccc(N2C(=O)C3C4C=CC(C4)C3C2=O)cc1C (stereo not drawn) | 7 | -6
COC(=O)c1nn(-c2ccc3c(c2)OCO3)cc1O | 26 | -24
Brc1cccc(/C=N\n2cnnc2)c1 | 2 | -5
Oc1ccc(Br)cc1-c1cc(-c2ccc(Cl)cc2)n[nH]1 | . | -15
Cc1ccc(C)c(N=C2CCCN2Cc2ccccc2)c1C#N | 57* | .
COc1ccc(S(=O)(=O)N2CCCCC2C(=O)O)cc1 (stereo not drawn) | 12 | 13
Cc1cccnc1Nc1nc(-c2ccc(O)cc2)cs1 | . | 36*

Screens from PubChem BioAssay.
